These results are taken from ChEMBL document CHEMBL1137180, “Synthesis and structure-activity relationship of a novel sulfone series of TNF-alpha converting enzyme inhibitors” (Bioorg Med Chem Lett, 2004).

For assay [1], the system named is Mus musculus. As to the kind of experiment: Compound was tested for anti TNF-alpha activity using LPS mouse model at 10 mg/kg p.o. The format is functional. The settings on record: route oral.
Assay [2] has as its target 72 kDa type IV collagenase (Homo sapiens, UniProt P08253). Briefly: inhibition of Matrix metalloprotease-2 (MMP-2). In outline: (§1)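 Inhibition is reported as Ki (nM) against each isolated MMP. Each value comes from a single determination, with no replicates.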
Another assay addresses T1, Interstitial collagenase (Homo sapiens, UniProt P03956).
T1 sequence (P03956 whole entry): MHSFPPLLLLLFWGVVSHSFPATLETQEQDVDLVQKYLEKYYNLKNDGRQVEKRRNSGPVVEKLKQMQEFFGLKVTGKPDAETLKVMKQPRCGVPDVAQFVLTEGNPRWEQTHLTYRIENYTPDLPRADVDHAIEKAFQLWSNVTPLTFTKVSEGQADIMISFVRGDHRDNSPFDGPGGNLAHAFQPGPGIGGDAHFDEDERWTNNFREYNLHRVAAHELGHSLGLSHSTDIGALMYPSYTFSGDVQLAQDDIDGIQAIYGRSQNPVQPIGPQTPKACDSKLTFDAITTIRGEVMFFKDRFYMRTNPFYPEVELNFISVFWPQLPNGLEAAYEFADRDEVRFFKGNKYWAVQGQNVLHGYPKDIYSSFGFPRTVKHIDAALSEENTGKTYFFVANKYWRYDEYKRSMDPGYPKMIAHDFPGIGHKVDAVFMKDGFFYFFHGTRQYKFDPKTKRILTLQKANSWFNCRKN
As to the kind of experiment: Inhibition of Matrix metalloprotease-1 (MMP-1). The method, boiled down:
as §1

The test system of assay [3] is Caco-2. Briefly: Permeability action in Caco-2 cells. It counts as functional, Homo sapiens. For orientation: Caco-2 monolayers are a common model of the intestinal barrier.
For assay [4], the target named is Matrix metalloproteinase-9 (Homo sapiens, UniProt P14780). As to the kind of experiment: Inhibition of Matrix metalloprotease-9 (MMP-9). In outline: as §1
Sequence of Matrix metalloproteinase-9 (P14780 whole entry): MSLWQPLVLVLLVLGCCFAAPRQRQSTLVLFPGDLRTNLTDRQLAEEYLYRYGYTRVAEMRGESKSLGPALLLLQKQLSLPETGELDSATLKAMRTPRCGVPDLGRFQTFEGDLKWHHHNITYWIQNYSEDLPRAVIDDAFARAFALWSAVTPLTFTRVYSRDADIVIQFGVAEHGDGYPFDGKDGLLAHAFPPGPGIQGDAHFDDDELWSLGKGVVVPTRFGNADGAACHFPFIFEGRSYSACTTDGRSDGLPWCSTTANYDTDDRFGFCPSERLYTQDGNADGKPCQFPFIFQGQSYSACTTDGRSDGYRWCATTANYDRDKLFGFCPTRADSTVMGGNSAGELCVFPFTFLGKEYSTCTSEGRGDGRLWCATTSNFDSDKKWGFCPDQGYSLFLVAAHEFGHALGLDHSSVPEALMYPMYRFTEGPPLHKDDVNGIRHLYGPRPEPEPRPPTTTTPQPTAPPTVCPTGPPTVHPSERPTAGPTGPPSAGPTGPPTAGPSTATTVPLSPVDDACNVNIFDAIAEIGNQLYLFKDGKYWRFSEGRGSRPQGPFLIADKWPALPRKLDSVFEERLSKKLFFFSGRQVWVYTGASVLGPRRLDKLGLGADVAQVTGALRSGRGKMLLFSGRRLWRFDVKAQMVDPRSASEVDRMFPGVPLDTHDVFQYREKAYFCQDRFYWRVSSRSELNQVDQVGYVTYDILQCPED
Another assay addresses Collagenase 3 (Homo sapiens, UniProt P45452). As to the kind of experiment: Inhibition of Matrix metalloprotease-13 (MMP-13). In outline:
as §1

Assay [5] addresses Disintegrin and metalloproteinase domain-containing protein 17 (Sus scrofa, UniProt O77636). As to the kind of experiment: Inhibition of porcine Tumor necrosis factor- alpha converting enzyme (TACE, ADAM17).
Assay [6] concerns the target Disintegrin and metalloproteinase domain-containing protein 17 (Homo sapiens, UniProt P78536). Briefly: Effect on TNF-Alpha release in LPS-stimulated human whole blood assay. The format is functional, tissue-based.
The subject of assay [7] is Mus musculus. As to the kind of experiment: Compound was tested for anti TNF-alpha activity using LPS mouse model at 5 mg/kg p.o. The format is functional. The settings on record: route oral.
Assay [8] relates to Caco-2. Briefly: Permeability action in Caco-2 cell. It counts as functional, Homo sapiens.

Sequence of 72 kDa type IV collagenase (P08253 whole entry): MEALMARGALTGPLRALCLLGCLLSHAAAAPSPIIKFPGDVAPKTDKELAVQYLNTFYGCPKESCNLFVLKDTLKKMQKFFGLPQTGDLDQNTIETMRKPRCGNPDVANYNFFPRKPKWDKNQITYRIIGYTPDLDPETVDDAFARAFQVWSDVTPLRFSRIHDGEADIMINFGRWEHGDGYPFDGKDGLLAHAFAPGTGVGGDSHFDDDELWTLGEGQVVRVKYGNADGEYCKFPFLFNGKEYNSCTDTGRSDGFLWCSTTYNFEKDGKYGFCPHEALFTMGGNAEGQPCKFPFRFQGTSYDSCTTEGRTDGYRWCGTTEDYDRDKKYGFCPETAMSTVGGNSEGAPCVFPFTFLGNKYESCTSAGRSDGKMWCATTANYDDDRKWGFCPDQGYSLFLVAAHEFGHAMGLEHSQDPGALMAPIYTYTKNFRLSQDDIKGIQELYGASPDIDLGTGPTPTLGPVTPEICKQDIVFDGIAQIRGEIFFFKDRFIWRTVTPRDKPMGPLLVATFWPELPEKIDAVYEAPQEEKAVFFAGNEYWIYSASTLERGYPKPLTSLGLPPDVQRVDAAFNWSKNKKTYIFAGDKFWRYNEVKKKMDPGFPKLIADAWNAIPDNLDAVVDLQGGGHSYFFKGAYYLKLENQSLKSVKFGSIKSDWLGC
Sequence of Disintegrin and metalloproteinase domain-containing protein 17 (Homo sapiens, UniProt P78536) (P78536 whole entry, the tested form may be a part): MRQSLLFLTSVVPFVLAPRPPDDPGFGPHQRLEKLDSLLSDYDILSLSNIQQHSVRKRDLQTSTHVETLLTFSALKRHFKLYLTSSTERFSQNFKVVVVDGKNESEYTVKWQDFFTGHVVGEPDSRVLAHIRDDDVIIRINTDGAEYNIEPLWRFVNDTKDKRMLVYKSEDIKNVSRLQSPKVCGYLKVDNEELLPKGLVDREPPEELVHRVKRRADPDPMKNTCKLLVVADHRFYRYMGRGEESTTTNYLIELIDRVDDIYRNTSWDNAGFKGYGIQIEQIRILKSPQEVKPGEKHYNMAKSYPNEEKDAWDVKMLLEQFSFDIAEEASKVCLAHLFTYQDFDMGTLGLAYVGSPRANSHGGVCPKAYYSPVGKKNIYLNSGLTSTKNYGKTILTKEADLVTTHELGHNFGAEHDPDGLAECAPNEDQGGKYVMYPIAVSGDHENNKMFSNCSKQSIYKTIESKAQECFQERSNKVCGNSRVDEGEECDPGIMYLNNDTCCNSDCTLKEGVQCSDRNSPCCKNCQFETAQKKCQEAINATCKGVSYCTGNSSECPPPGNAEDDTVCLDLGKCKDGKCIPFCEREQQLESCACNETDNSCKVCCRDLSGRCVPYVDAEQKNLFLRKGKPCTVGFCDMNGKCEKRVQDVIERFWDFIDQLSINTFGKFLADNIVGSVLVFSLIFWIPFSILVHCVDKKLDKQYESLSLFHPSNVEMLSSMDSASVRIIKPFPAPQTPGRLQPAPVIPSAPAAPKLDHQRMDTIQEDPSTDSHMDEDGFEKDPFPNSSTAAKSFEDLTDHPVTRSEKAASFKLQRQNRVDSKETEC
Sequence of Disintegrin and metalloproteinase domain-containing protein 17 (Sus scrofa, UniProt O77636) (O77636 whole entry, the tested form may be a part): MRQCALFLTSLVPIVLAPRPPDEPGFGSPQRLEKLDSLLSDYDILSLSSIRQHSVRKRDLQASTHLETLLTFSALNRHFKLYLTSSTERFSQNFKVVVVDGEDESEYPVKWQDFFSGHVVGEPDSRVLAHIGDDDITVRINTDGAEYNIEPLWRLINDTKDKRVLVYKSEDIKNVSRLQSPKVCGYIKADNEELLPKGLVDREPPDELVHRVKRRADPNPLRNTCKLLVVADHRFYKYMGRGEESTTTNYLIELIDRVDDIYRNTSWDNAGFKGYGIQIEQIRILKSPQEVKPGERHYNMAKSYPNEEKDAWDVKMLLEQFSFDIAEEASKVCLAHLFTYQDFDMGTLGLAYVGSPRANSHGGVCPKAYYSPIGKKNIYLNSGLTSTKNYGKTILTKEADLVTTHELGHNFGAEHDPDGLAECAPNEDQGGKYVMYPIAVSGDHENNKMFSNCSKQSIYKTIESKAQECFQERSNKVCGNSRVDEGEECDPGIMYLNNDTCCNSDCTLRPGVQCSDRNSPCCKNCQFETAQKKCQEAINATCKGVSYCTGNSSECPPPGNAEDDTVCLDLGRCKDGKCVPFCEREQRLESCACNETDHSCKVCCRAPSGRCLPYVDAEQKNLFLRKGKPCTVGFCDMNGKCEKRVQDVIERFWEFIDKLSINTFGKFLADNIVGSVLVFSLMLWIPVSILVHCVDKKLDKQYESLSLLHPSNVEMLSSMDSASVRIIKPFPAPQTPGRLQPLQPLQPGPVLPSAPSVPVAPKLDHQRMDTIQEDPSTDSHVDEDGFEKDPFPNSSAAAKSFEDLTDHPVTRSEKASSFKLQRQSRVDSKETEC

What is called inhibition in vivo is the share of the control response that was lost under treatment. A low value points to a response near the control. Broadly, the Ki is a measure of affinity in units of concentration, obtained from inhibition or displacement. A lower Ki goes with higher affinity. The IC50 is the concentration that gives 50% inhibition. A high value points to a need for much substance. As for `Cc1cc(COc2ccc(S(=O)(=O)CC3CN(C(C)C)CCC3C(=O)NO)cc2)c2ccccc2n1` (stereo not given), in the assay with Mus musculus [1], the inhibition in vivo at 10 mg/kg is 38%. For the same compound, the Ki is more than 3300 nM in [2], more than 4900 nM at Interstitial collagenase, more than 2100 nM in assay [4] and more than 5000 nM at Collagenase 3. Also, the “Caco-2 Papp” value with Caco-2 [3] was 0.1 ×10⁻⁶ cm/s. Further, the concentration for half-maximal inhibition (IC50) in [5] turned out to be 1.5 nM; in [6], 230 nM.
Broadly, the ED50 is the dose at which the effect has come halfway, by size or by number of responders. `CONC(=O)[C@H]1CCCN(C)[C@@H]1C(=O)Nc1ccc(OCc2cc(C)nc3ccccc23)cc1` showed an ED50 in the assay with Mus musculus [1] of 3 mg/kg. In addition, the inhibition in vivo at 10 mg/kg in the assay on Mus musculus [1] was more than 50%. Also, the figures for the Ki (in assay [2]; on Interstitial collagenase; in assay [4]) were more than 3300 nM, more than 4900 nM and more than 2100 nM, respectively. Also, the “Caco-2 Papp” value in the assay on Caco-2 [3] stood at 2.1 ×10⁻⁶ cm/s. The IC50 was determined as 6.2 nM in [5] and 20 nM in assay [6].
In the assay with Mus musculus [7], `Cc1cc(COc2ccc(S(=O)(=O)CC3(CC(=O)NO)CCCN(CC(C)C)C3)cc2)c2ccccc2n1` (stereo not given) returned an inhibition in vivo at 5 mg/kg of 25%. Moreover, the Ki in assay [2] is more than 3300 nM; on Interstitial collagenase it was more than 4900 nM; in [4], more than 2100 nM; at Collagenase 3, more than 5000 nM. Also, the “Caco-2 Papp” value in the assay on Caco-2 [3] amounted to 0.7 ×10⁻⁶ cm/s. For the same compound, the IC50 in assay [5] was determined as 3.3 nM; in assay [6], 2500 nM.
For the compound `Cc1cc(COc2ccc(S(=O)(=O)CC3C(C(=O)NO)CCN3C)cc2)c2ccccc2n1` (stereo not given), in the assay on Mus musculus [1], it took a dose of 2.5 mg/kg to reach the 50% effect level (ED50). The same compound gave an inhibition in vivo at 10 mg/kg with Mus musculus [1] of 50%. Also, the inhibition constant Ki in [2] was more than 3300 nM; at Interstitial collagenase, more than 4900 nM; in assay [4], more than 2100 nM; at Collagenase 3, 1710 nM. For the same compound, the “Caco-2 Papp” value in the assay on Caco-2 [3] was 1 ×10⁻⁶ cm/s. The half-inhibitory concentration (IC50) in [5] was less than 1 nM; in [6] it was 180 nM.
Turning to `CCC(C)N1CCC(C(=O)NO)C(CS(=O)(=O)c2ccc(OCc3cc(C)nc4ccccc34)cc2)C1` (stereo not given), at 10 mg/kg the inhibition in vivo with Mus musculus [1] was 33%. Besides, the inhibition constant (Ki) was more than 3300 nM in assay [2], more than 4900 nM at Interstitial collagenase, more than 2100 nM in [4] and more than 5000 nM on Collagenase 3. The “Caco-2 Papp” value in the assay on Caco-2 [3] turned out to be 1.8 ×10⁻⁶ cm/s. The half-inhibitory concentration (IC50) in assay [5] was less than 1 nM; in assay [6] it was 1070 nM.
As to `Cc1cc(COc2ccc(S(=O)(=O)CC3(CC(=O)NO)CCCNC3)cc2)c2ccccc2n1` (stereo not given), in the assay with Mus musculus [7], testing at 5 mg/kg gave an inhibition in vivo of 31%. For the same compound, the inhibition constant (Ki) in assay [2] is more than 3300 nM; on Interstitial collagenase it was more than 4900 nM; in assay [4], more than 2100 nM; on Collagenase 3 it was more than 5000 nM. Also, the “Caco-2 Papp” value with Caco-2 [3] stood at 0.1 ×10⁻⁶ cm/s. In addition, the figures for the IC50 in assay [5] and in assay [6] were 2.8 nM and 123 nM, respectively.
Turning to `C=CCN1CCC(C(=O)NO)C(CS(=O)(=O)c2ccc(OCc3cc(C)nc4ccccc34)cc2)C1` (stereo not given), in the assay with Mus musculus [1], the inhibition in vivo at 10 mg/kg amounted to 25%. Also, the Ki in assay [2] was more than 3300 nM; at Interstitial collagenase, more than 4900 nM; in [4] it was more than 2100 nM; on Collagenase 3 it was 503 nM. Moreover, the “Caco-2 Papp” value in the assay on Caco-2 [3] was 0.97 ×10⁻⁶ cm/s. Further, the IC50 in [5] was 1.8 nM; in assay [6], 160 nM.
The compound `Cc1cc(COc2ccc(S(=O)(=O)CC3NCCC3C(=O)NO)cc2)c2ccccc2n1` (stereo not given) had an inhibition in vivo at 10 mg/kg in the assay with Mus musculus [1] of 20%. Moreover, the Ki was more than 3300 nM in [2], more than 4900 nM on Interstitial collagenase, more than 2100 nM in assay [4] and 955 nM on Collagenase 3. Moreover, in the assay with Caco-2 [3], the “Caco-2 Papp” value turned out to be 0.1 ×10⁻⁶ cm/s. Also, the IC50 in [5] is less than 1 nM; in assay [6], 83 nM.
In the assay on Mus musculus [7], `Cc1cc(COc2ccc(S(=O)(=O)CC3(CC(=O)NO)CCCCN3)cc2)c2ccccc2n1` (stereo not given) gave an inhibition in vivo at 5 mg/kg of 50%. Also, the Ki in assay [2] was more than 3300 nM; at Interstitial collagenase it was more than 4900 nM; in [4] it was more than 2100 nM; on Collagenase 3, 753 nM. The “Caco-2 Papp” value in the assay on Caco-2 [3] was determined as 1.7 ×10⁻⁶ cm/s. Moreover, the IC50 in [5] was less than 1 nM; in assay [6] it was 632 nM.
Compound `Cc1cc(COc2ccc(S(=O)(=O)CC3(CC(=O)NO)CCN(CC(C)C)C3)cc2)c2ccccc2n1` (stereo not given) had an inhibition in vivo at 5 mg/kg with Mus musculus [7] of 22%. Besides, the Ki in assay [2] is 2170 nM; on Interstitial collagenase it was more than 4900 nM; in [4], more than 2100 nM; at Collagenase 3, 603 nM. The “Caco-2 Papp” value in the assay with Caco-2 [3] was found to be 0.8 ×10⁻⁶ cm/s. Also, the figures for the IC50 in assay [5] and in [6] were 2.6 nM and 161 nM, respectively.
Take `CCCCN1CCC(C(=O)NO)C(CS(=O)(=O)c2ccc(OCc3cc(C)nc4ccccc34)cc2)C1` (stereo not given): at 10 mg/kg the inhibition in vivo in the assay with Mus musculus [1] was 35%. For the same compound, the Ki is more than 3300 nM in assay [2], more than 4900 nM at Interstitial collagenase, more than 2100 nM in assay [4] and more than 5000 nM at Collagenase 3. The “Caco-2 Papp” value in the assay with Caco-2 [3] stood at 1.6 ×10⁻⁶ cm/s. For the same compound, the figures for the IC50 in [5] and in [6] were less than 1 nM and 900 nM, respectively.
Turning to `C#CN1CCC(C(=O)NO)C(CS(=O)(=O)c2ccc(OCc3cc(C)nc4ccccc34)cc2)C1` (stereo not given), 10 mg/kg produced 24% inhibition in vivo with Mus musculus [1]. For the same compound, the inhibitory constant (Ki) in assay [2] was more than 3300 nM; on Interstitial collagenase, more than 4900 nM; in [4], more than 2100 nM; at Collagenase 3, 377 nM. In addition, the “Caco-2 Papp” value in the assay on Caco-2 [3] was determined as 1.3 ×10⁻⁶ cm/s. Moreover, the figures for the half-maximal inhibitory concentration (IC50) in [5] and in assay [6] were 1 nM and 180 nM, respectively.
`Cc1cc(COc2ccc(S(=O)(=O)CC3(CC(=O)NO)CCC3)cc2)c2ccccc2n1`: in the assay on Mus musculus [7], testing at 5 mg/kg gave an inhibition in vivo of 86%. Also, the Ki in [2] was 2570 nM; at Interstitial collagenase, more than 4900 nM; in assay [4], more than 2100 nM; on Collagenase 3, 753 nM. Also, the “Caco-2 Papp” value in the assay with Caco-2 [3] stood at 4.9 ×10⁻⁶ cm/s. In addition, the half-inhibitory concentration (IC50) is less than 1 nM in assay [5] and 223 nM in [6].
In the assay with Mus musculus [7], `Cc1cc(COc2ccc(S(=O)(=O)CC3(CC(=O)NO)CCCN(C)C3)cc2)c2ccccc2n1` (stereo not given) came in with an inhibition in vivo at 5 mg/kg of 49%. The Ki in assay [2] was more than 3300 nM; on Interstitial collagenase, more than 4900 nM; in [4], more than 2100 nM; at Collagenase 3 it was 3870 nM. Also, the “Caco-2 Papp” value in the assay with Caco-2 [3] was determined as 0.2 ×10⁻⁶ cm/s. In addition, the half-maximal inhibitory concentration (IC50) was 3.6 nM in assay [5] and 208 nM in assay [6].
For the compound `Cc1cc(COc2ccc(S(=O)(=O)CC3CNCCC3C(=O)NO)cc2)c2ccccc2n1` (stereo not given), the inhibitory constant (Ki) in assay [2] is more than 3300 nM; at Interstitial collagenase, more than 4900 nM; in [4], more than 2100 nM; at Collagenase 3 it was more than 5000 nM. In addition, the IC50 in assay [5] is 1 nM; in assay [6] it was 250 nM. Also, the “Caco-2 Papp” value in the assay on Caco-2 [8] worked out at 0.1 ×10⁻⁶ cm/s.
